Laboratory results reported in article PMC9436332 (Proceedings of the National Academy of Sciences of the …, 2022).
“Also recorded” adds a separate entry of the source.

Assays:
WT-SARM1 [1] = experiment: Gel-ABPP, in vitro treatment, WT-SARM1 recombinantly expressed in HEK293T cells; type: binding, human; conditions: 1 h; for effect of metabolite on MY-13B engagement of SARM1: 0.125-1 mM, MY-13B 20 µM
rat DRG neurons = type: cell-based; conditions: 48 h
[2] = tested on: quantified cysteines in the human proteome (22Rv1 cells); experiment: Cysteine-directed MS-ABPP; type: binding; conditions: 20 µM, 3 h, in situ; 22Rv1 and Ramos
Outline: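 22Rv1 cells were plated at 15 million cells per 15-cm dish and treated the next day. Ramos cells were adjusted to 3 × 10⁶ cells/mL and rested 30 min before treatment. Cells got 20 μM test compound in situ for 3 h, then were washed in cold DPBS and frozen. Cells were probe-sonicated in cold PBS, and 2 mg/mL lysate was labelled with IA-DTB (10 mM DMSO stock) for 1 h at room temperature in the dark. Cysteines were quantified by LC-MS/MS/MS against DMSO.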

mouse DRG neurons = experiment: Vacor-induced neurite degeneration in mouse DRG neurons; type: cell-based; conditions: for Degeneration Index (%): +50 μM Vacor alone
endogenous SARM1 = molecular target: T1, endogenous SARM1 (Homo sapiens, UniProt Q6SZW1); type: cell-based; conditions: SH-SY5Y cells, vacor 50 µM, 0-8 h
T1 sequence (Q6SZW1 28-724): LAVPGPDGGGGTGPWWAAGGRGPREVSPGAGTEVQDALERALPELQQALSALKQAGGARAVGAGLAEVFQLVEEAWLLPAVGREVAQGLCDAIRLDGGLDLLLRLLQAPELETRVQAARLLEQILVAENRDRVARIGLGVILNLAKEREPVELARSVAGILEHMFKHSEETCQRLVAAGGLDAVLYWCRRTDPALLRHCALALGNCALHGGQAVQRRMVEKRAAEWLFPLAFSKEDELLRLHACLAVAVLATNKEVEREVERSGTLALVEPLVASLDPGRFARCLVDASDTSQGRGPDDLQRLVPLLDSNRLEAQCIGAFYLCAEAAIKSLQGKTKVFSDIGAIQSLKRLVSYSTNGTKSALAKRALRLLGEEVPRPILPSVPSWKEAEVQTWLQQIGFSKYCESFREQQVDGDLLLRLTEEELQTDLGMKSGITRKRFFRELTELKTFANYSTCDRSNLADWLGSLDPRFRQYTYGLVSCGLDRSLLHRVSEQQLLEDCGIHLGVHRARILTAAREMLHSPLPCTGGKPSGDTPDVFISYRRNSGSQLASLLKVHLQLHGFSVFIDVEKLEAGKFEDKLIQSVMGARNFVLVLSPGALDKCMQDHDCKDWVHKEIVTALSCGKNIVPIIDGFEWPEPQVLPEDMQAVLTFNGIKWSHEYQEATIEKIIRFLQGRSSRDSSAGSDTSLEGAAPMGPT
Outline: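 SH-SY5Y cells were pretreated in situ with compound for 3 h (0.1% DMSO), then given 50 μM vacor for 4 h. Pellets were resuspended in DPBS and quenched with cold methanol:acetonitrile (1:1) containing 100 pmol 8-Br-cADPR internal standard. Extraction used three freeze/sonication cycles, −20 °C for 1 h, centrifugation, drying and resuspension. cADPR was measured by LC-MS/MS, normalized to total protein; mean ± SEM of three independent experiments.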

SARM1-C311A = experiment: Gel-ABPP, in situ, SARM1-C311A mutant expressed in HEK293T cells; type: binding, human; conditions: 20 µM, 1 h
Outline: (§1)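 N-terminally FLAG-tagged human SARM1 (WT or C311A) was transiently expressed in HEK293T cells and treated 48 h post-transfection. Cells got either alkyne probe alone (20 μM, 1 h, in situ) or 3 h compound pretreatment followed by probe. Lysates (ice-cold DPBS with protease inhibitors, 1.0 mg/mL) underwent 1 h CuAAC with rhodamine-azide/TCEP/TBTA/CuSO₄. Analysis was SDS-PAGE in-gel fluorescence with background-subtracted band intensities; IC₅₀ by four-parameter fit; three independent experiments.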

mouse SARM1 = experiment: Gel-ABPP, in situ, mouse SARM1 recombinantly expressed in HEK293T cells; type: binding; conditions: 20 µM, 1 h, compared with human SARM1
WT-SARM1 [3] = experiment: Gel-ABPP, in situ, WT-SARM1 recombinantly expressed in HEK293T cells; type: binding, human; conditions: 1 h
Outline: as §1

SARM1 = conditions: cited from earlier work

NC(=O)c1ccc[n+]([C@@H]2O[C@H](COP(=O)([O-])O)[C@@H](O)[C@H]2O)c1 [NMN, nicotinamide mononucleotide, reference compound]
effect of metabolite on MY-13B engagement of SARM1 (WT-SARM1 [1]): neither metabolite affected MY-13B engagement

CC[C@]1(O)C[C@H]2CN(CCc3c([nH]c4ccccc34)[C@@](C(=O)OC)(c3cc4c(cc3OC)N(C=O)[C@H]3[C@@](O)(C(=O)OC)[C@H](OC(C)=O)[C@]5(CC)C=CCN6CC[C@]43[C@@H]65)C2)C1 [vincristine, reference compound]
induction of neurite degeneration (rat DRG neurons; vincristine 40 nM): robust neurite degeneration

C=CC(=O)N1[C@@H](c2ccc3c(c2)OCO3)c2[nH]c3ccccc3c2C[C@H]1C(=O)NC [MY-9A]
off-target cysteines also engaged by the SARM1-inactive enantiomers [2]: DCTN4_C258, KEAP1_C151, PTGES2_C110, and UBR1_C1603 | prevention of vincristine-induced neurite degeneration (rat DRG neurons; 40 nM vincristine): weak activity | blockade of vacor-induced neurite degeneration (mouse DRG neurons; 1–20 µM, vacor 50 µM, over 48 h): ineffective

O=C(NCc1cccnc1)Nc1ccc([N+](=O)[O-])cc1 [vacor]
Degeneration Index (%) (mouse DRG neurons; 8 h): ~60% | Degeneration Index (%) (mouse DRG neurons; 24 h): full degeneration | induction of cADPR production (endogenous SARM1): robust, time-dependent production of cADPR

C#CCNC(=O)[C@@H]1Cc2c([nH]c3ccccc23)[C@H](c2ccc3c(c2)OCO3)N1C(=O)C=C [MY-13A]
reactivity of alkyne probe with SARM1-C311A (gel-ABPP) (SARM1-C311A): very low reactivity

C#CCNC(=O)[C@H]1Cc2c([nH]c3ccccc23)[C@@H](c2ccc3c(c2)OCO3)N1C(=O)C=C [MY-13B]
reactivity of alkyne probe with SARM1 in vitro (WT-SARM1 [1]; 20 µM): stereoselective reactivity; also recorded: maintained stereoselective engagement | reactivity of alkyne probe with SARM1-C311A (gel-ABPP) (SARM1-C311A): very low reactivity | labeling of recombinant mouse SARM1 by alkyne probe (mouse SARM1): lower extent of labeling | reactivity of alkyne probe with WT-SARM1 (gel-ABPP) (WT-SARM1 [3]; 20 µM): reacted strongly

NC(=O)c1ccc[n+]([C@@H]2O[C@H](COP(=O)([O-])OP(=O)(O)OC[C@H]3O[C@@H](n4cnc5c(N)ncnc54)[C@H](O)[C@@H]3O)[C@@H](O)[C@H]2O)c1 [NAD^+, nicotinamide adenine dinucleotide, reference compound]
effect of metabolite on MY-13B engagement of SARM1 (WT-SARM1 [1]): neither metabolite affected MY-13B engagement

COC(=O)c1c(C)nc(C)c(C(=O)OCC(C)C)c1-c1ccccc1N=O [dHNN, dehydronitrosonisoldipine, reference compound]
engagement of SARM1_C311 (effect on MY-13B reactivity) (WT-SARM1 [3]; 5–50 µM, 3 h pretreatment, MY-13B 20 µM): did not observe substantial alterations in MY-13B reactivity | effect of C311 mutagenesis on inhibitory activity (SARM1): only modestly impaired (∼twofold)
